# Source: the RNAGym collection of RNA variant scans (doi:10.1126/science.aae0568)
# Fewer inactive variants are shown than the library holds.
# B1: tRNA (parent)
# chain: GUUCCGUUGGCGUAAUGGUAACGCGUCUCCCUCCUAAGGAGAAGACUGCGGGUUCGAGUCCCGUACGGAACG
# Variants of: B1
# Experiment: yeast fitness relative to wild type (ratio to wild type); higher = fitter; tRNA-Arg(CCU), competitive growth, 37 C, YPD
# How it was run: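 Start and end populations of a pooled competition were compared by 100-nucleotide paired-end sequencing of gene amplicons. The Saccharomyces cerevisiae strains carried tRNA-Arg(CCU) gene variants at the native genomic locus, synthesised with a 3% per-site mutation rate at 69 sites, and competed in YPD at 37°C for 24 hours in six parallel replicates. Darwinian fitness relative to wild type was based on the change in genotype frequencies. Genotypes required ≥ 100 starting reads, and estimates < 0.5 were set to 0.5.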
row,Variant,yeast fitness
1,C24G C66U A69C,≤ 0.5
2,C24G G25A,0.852
3,C24G G25A A45G C60A,≤ 0.5
4,C24G G25A C30G,≤ 0.5
5,C24G G25A C31G,0.703
6,C24G G25C A40C A42U U47A C61G C66G,0.509
7,C24G G25C A45G C60A,0.617
8,C24G G25C C30G U32C A70C,0.533
9,C24G G25C C30G U32C G58A C60U,≤ 0.5
10,C24G G25C C30G U32C G67C,≤ 0.5
11,C24G G25C C66A,≤ 0.5
12,C24G G25C U35A G52A,≤ 0.5
13,C24G G38C A65C,0.513
14,C24G G38C C46A,≤ 0.5
15,C24G G38C C62A,0.852
16,C24G G39A,0.643
17,C24G G39C A57G A65G,≤ 0.5
18,C24G G39C C60U A65U,≤ 0.5
19,C24G G41A C46U A65G,≤ 0.5
20,C24G G41A G44A U53A C66U,≤ 0.5
21,C24G G44A,0.568

row,Variant,yeast fitness
1,C24G G44C,0.66
2,C24G G44C G68U,0.663
3,C24G G48A G58C,0.735
4,C24G G48C A57G G68C,≤ 0.5
5,C24G G50A,0.616
6,C24G G50A A57G,≤ 0.5
7,C24G G50A C55G,≤ 0.5
8,C24G G50C,0.543
9,C24G G51C,0.537
10,C24G G52A,0.566
11,C24G G52C,≤ 0.5
12,C24G G56C U59C,≤ 0.5
13,C24G G58C C62U,≤ 0.5
14,C24G G63A,0.554
15,C24G G68A,0.653
16,C24G U26A A65C,≤ 0.5
17,C24G U26A C33U,≤ 0.5
18,C24G U26A C33U U54A,0.609
19,C24G U26A C46A G58C,≤ 0.5
20,C24G U26A U35A C55U A65G A69C,≤ 0.5
21,C24G U26C,0.688

row,Variant,yeast fitness
1,C24G U26C C31U,0.747
2,C24G U28C,0.508
3,C24G U28C A43U C60A,≤ 0.5
4,C24G U28C C31G C66U,≤ 0.5
5,C24G U28C G50C,≤ 0.5
6,C24G U28G C29G U35G U47A,0.606
7,C24G U28G C33U A42U G50A,≤ 0.5
8,C24G U28G C33U A42U G50A A70U,≤ 0.5
9,C24G U28G C46G G67U,≤ 0.5
10,C24G U32G A36G C60A A65U,≤ 0.5
11,C24G U35A G48C,≤ 0.5
12,C24G U35G C66U,≤ 0.5
13,C24G U53G,≤ 0.5
14,C24G U53G A57G,0.545
15,C24G U54C C55A A65U,≤ 0.5
16,C24G U54C G68C,≤ 0.5
17,C24G U54G C55G C62U,≤ 0.5
18,C24G U59G A65U,0.659
19,C24G U64A A70C,≤ 0.5
20,C24U A36C A45C C55U A70U,≤ 0.5
21,C24U A36C A45U,0.513

row,Variant,yeast fitness
1,C24U A36C G44C C62A,0.752
2,C24U A36G C55G,≤ 0.5
3,C24U A36G G58C C66G G68A,0.569
4,C24U A36G G63C,≤ 0.5
5,C24U A36G U47A,0.529
6,C24U A36G U64A,0.595
7,C24U A36U A43G,0.509
8,C24U A36U C49G,0.544
9,C24U A36U C55G A57G G63C,≤ 0.5
10,C24U A37C G50C,0.547
11,C24U A37G,0.708
12,C24U A37G A43G C49A,≤ 0.5
13,C24U A37G A45U A69C,≤ 0.5
14,C24U A37G G39A G48C,≤ 0.5
15,C24U A37U A40U,0.568
16,C24U A37U A43U,0.646
17,C24U A40C G52C G67A,≤ 0.5
18,C24U A40C G68C,0.502
19,C24U A40G,0.72
20,C24U A40G C60U A65C,≤ 0.5
21,C24U A40U G68U A70C,≤ 0.5
